Tests used:
hepatocytes [1] = test: Apoptosis, cytochrome C biosensor in sentinel hepatocytes; format: cell-based, human; settings: for Effect on hepatocellular apoptosis biosensor: 600 μM caffeine, 28 days
SQL-SAL [2] = test: SQL-SAL toxicity testing, overall response; settings: 28μM troglitazone, over 21 days
hepatocytes [3] = test: Bile; format: cell-based, human; settings: 50 μM troglitazone, day 10 devices, 10-min intervals for 60 min, vs vehicle (1% DMSO)
SQL-SAL [4] = test: LDH leakage in efflux media of SQL-SAL devices; settings: for Days with significant LDH release (p≤0.05): vs vehicle
SQL-SAL [5] = settings: human, 180 μM
hepatocytes [6] = test: Mitochondrial-targeted ROS biosensor in sentinel hepatocytes; format: cell-based, human; settings: troglitazone, measured over 24 h
[7] = Urea secretion in efflux media of SQL-SAL devices; settings: human
SQL-SAL [8] = test: Urea secretion in efflux media of SQL-SAL devices
[9] = Albumin secretion in efflux media of SQL-SAL devices; settings: human
SQL-SAL [10] = test: as above
hepatocytes [11] = test: Hepatocyte area by HCA in SQL-SAL; settings: 200 μM trovafloxacin (40 × Cmax) with 1 μg/mL LPS
Cyp 2C9 = Cyp 2C9 (Homo sapiens, UniProt P11712); settings: 24 h, 10 μM
LX2 cultures = settings: human
LX-2 stellate cells = test: LX-2 stellate cell migration in SQL-SAL; format: cell-based, human; settings: 30 nM methotrexate, days 4 and 7, vs vehicle control (p ≤ 0.05)
[12] = tested on: collagen type 1, alpha 2 (COL1A2); test: Indirect immunofluorescence of COL1A2 in SQL-SAL; format: cell-based, human; settings: 30nM methotrexate, day 21, relative to vehicle control (p ≤ 0.05)
Method in brief: (§1)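 Human liver model in a perfused microfluidic device: primary hepatocytes, EA.hy926, U937 and LX-2 cells, with the LX-2 cells in collagen. The LX-2 cells are transduced with pLVX-IRES-mito-mKate2 for identification. Perfusion at 5 µL/h with HMM plus 100 nM dexamethasone at 37℃, 5% CO2; test compound in 1% DMSO. On day 21, paraformaldehyde-fixed and stained by indirect immunofluorescence. Value is the ratio of average cellular antibody intensity in stellate versus non-stellate cells; equal-variance t-test.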

[13] = tested on: human alpha- smooth muscle actin (alpha-SMA); test: Indirect immunofluorescence of alpha-SMA in SQL-SAL; format: cell-based
Method in brief: as §1

[14] = 28 μM troglitazone versus caffeine control
[15] = 180 μM troglitazone, starting at day 1 of treatment

Sequence of Cyp 2C9 (P11712 whole entry): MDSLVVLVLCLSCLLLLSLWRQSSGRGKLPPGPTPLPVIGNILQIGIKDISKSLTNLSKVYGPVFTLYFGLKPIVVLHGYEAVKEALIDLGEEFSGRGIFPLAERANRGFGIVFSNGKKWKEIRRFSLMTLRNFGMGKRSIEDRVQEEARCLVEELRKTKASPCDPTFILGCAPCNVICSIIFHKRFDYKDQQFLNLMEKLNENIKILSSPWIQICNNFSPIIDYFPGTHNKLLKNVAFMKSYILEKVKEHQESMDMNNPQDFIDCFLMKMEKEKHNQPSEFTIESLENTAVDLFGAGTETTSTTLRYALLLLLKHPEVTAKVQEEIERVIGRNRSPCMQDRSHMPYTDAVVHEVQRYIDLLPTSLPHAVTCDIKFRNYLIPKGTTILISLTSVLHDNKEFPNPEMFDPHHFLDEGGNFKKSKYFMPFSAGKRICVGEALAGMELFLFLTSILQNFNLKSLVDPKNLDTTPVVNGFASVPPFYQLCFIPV

Cn1c(=O)c2c(ncn2C)n(C)c1=O [caffeine]
Effect on hepatocellular apoptosis biosensor (hepatocytes [1]): no appreciable effect | Effect on hepatocellular apoptosis biosensor (hepatocytes [1]; listed as Caffeine): no significant effect

Cc1c(C)c2c(c(C)c1O)CCC(C)(COc1ccc(CC3SC(=O)NC3=O)cc1)O2 (stereo not shown) [troglitazone]
Toxic response (SQL-SAL [2]): gradual and much delayed toxic response | CMFDA uptake and canalicular efflux (hepatocytes [3]): slower uptake and inhibition of efflux | Overt cytotoxicity, measured as LDH release, delayed until day (SQL-SAL [4]; 28 μM (4 × Cmax) troglitazone, continuous perfusion, vs 600 μM caffeine): 13 days | Overt cytotoxicity, measured as LDH release, found on day (SQL-SAL [4]; 180 μM (30 × Cmax) troglitazone, continuous perfusion, vs 600 μM caffeine): 4 days | Peak LDH release (SQL-SAL [4]; troglitazone 180nM (30 × Cmax)): ~4 days | Days with significant LDH release (p≤0.05) (SQL-SAL [4]; troglitazone 180nM (30 × Cmax)): 4 to 6 days | Peak LDH loss (SQL-SAL [4]; troglitazone 28 μM (4 × Cmax)): ~13 days | Days with significant LDH release (p≤0.05) (SQL-SAL [4]; troglitazone 28 μM (4 × Cmax)): 13 to 15 days | Acute toxicity produced within (SQL-SAL [5]): 2 to 4 days | ROS, mitochondrial-targeted ROS biosensor (hepatocytes [6]): increase in ROS | half-life at 28 μM [7]: ~288 h | half-life at 180 μM [7]: ~72 h | Change in urea (SQL-SAL [8]; [14]): gradual decrease | Change in urea (SQL-SAL [8]; [15]): sharp decrease | Days with significant decline in urea secretion (p ≤ 0.05) (SQL-SAL [8]; troglitazone 28 μM (4 × Cmax)): 4 to 28 days | Days with significant decline in urea secretion (p ≤ 0.05) (SQL-SAL [8]; troglitazone 180μM (30 × Cmax)): 4 to 10 days | Induction of apoptosis (loss of mitochondrial cytochrome C biosensor intensity) began on day (hepatocytes [1]; 28 μM troglitazone): 10 days | Induction of apoptosis (loss of mitochondrial cytochrome C biosensor intensity) began on day (hepatocytes [1]; 180 μM troglitazone): 1 days | Days with significant levels (p ≤ 0.05) of apoptosis, cytochrome C biosensor (hepatocytes [1]; troglitazone 28 μM): 16 to 28 days | Days with significant levels (p ≤ 0.05) of apoptosis, cytochrome C biosensor (hepatocytes [1]; troglitazone 180 μM): 1 to 15 days | half-life at 28 μM [9]: ~264 h | half-life at 180 μM [9]: ~72 h | Change in albumin (SQL-SAL [10]; [14]): gradual decrease | Change in albumin (SQL-SAL [10]; [15]): sharp decrease | Days with significant decline in albumin secretion (p≤ 0.05) (SQL-SAL [10]; troglitazone 28 μM (4 × Cmax)): 18 to 28 days | Days with significant decline in albumin secretion (p≤ 0.05) (SQL-SAL [10]; troglitazone 180μM (30 × Cmax)): 4 to 10 days

N[C@@H]1[C@H]2CN(c3nc4c(cc3F)c(=O)c(C(=O)O)cn4-c3ccc(F)cc3F)C[C@@H]12 [trovafloxacin]
Change in hepatocyte area (hepatocytes [11]): decrease in hepatocyte area | LDH leakage (SQL-SAL [4]; 200 μM (40 × Cmax) trovafloxacin co-incubated with 1 μg/mL LPS, 3 and 5 days): Increased LDH leakage

CS(=O)(=O)Nc1ccc([N+](=O)[O-])cc1Oc1ccccc1 [nimesulide]
Effect on LDH (SQL-SAL [4]; 210 μM nimesulide (10 × Cmax)): rapid release | Change in urea (SQL-SAL [8]; 210 μM nimesulide (10 × Cmax)): decreases | Apoptotic hepatocytes (hepatocytes [1]; 210 μM nimesulide (10 × Cmax)): rapid increase | Change in albumin (SQL-SAL [10]; 210 μM nimesulide (10 × Cmax)): decreases

O=C(O)Cc1ccccc1Nc1c(Cl)cccc1Cl [Diclofenac, diclofenac]
Metabolite found in efflux media (AUC) (Cyp 2C9): 36943 ±28302

CN(Cc1cnc2nc(N)nc(N)c2n1)c1ccc(C(=O)N[C@@H](CCC(=O)O)C(=O)O)cc1 [methotrexate]
maximum tolerated concentration (LX2 cultures): 100 nM | LX-2 stellate cells proximal to the hepatocyte layer (LX-2 stellate cells): significantly accumulate | Expression of collagen, type 1, alpha 2 (COL1A2) in LX-2 stellate cells [12]: increased | Expression of human alpha-SMA in LX-2 stellate cells ([13]; 30nM methotrexate, day 21, relative to vehicle control (p ≤ 0.05)): increased | alpha-SMA expression in hepatocytes ([13]; methotrexate treatment): increased
